Where “and” joins values, the source holds several entries; their conditions need not be identical. Equal values may be shown once.
Tested on: Fibroblast
Assay: Multiplex assay against human fibroblast
Assay type: toxicity, cell-based
Procedure, shortened: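 On a CQ1 microscope at 37°C and 5% CO2, live cells were imaged after compound addition. They had been stained at seeding with Hoechst33342, BioTracker Green Microtubule Cytoskeleton Dye, MitoTracker Red and Annexin V Alexa Fluor 680. CellPathfinder machine-learning gating assigned cells to Hoechst high-intensity objects or normal cells, normal cells to healthy, pyknosed or fragmented nuclei, and pyknosed cells to mitotic or apoptotic. Tubulin, mitochondrial-mass and membrane-permeability phenotypes are per cents of healthy-nucleus cells.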

[1] = 12 h, 1 µM, compound concentration 1 uM
[2] = 12 h, 10 µM, compound concentration 10 uM
[3] = 24 h, 1 µM, compound concentration 1 uM
[4] = 24 h, 10 µM, compound concentration 10 uM
[5] = 48 h, 1 µM, compound concentration 1 uM
[6] = 48 h, 10 µM, compound concentration 10 uM

## CC(C)c1ccc(/C=N/NC(=O)c2ccc(O)cc2)cc1
[1]
  Population Apoptotic (%): 12.07% and 15.38%
  Population Fragmented Nuclei (%): 10.89% and 4%
  Population Healthy Nuclei (%): 60.4% and 76.5%
  Population Hoechst High Intensity Objects (%): 0%
  Population Membrane Permeable-Phenotype (%): 4.1% and 2.61%
  Population Mitochondria Different-Phenotype (%): 6.56% and 9.15%
  Population Mitotic Cells (%): 87.93% and 84.62%
  Population Normal (%): 100%
  Population Pyknosed Nuclei (%): 28.71% and 19.5%
  Population Tubulin-Different-Phenotype (%): 12.3% and 17.65%
  Total Cell Count: 202 and 200
[2]
  Population Fragmented Nuclei (%): 13.41% and 4.65%
  Population Healthy Nuclei (%): 61.45% and 73.02%
  Population Hoechst High Intensity Objects (%): 0%
  Population Membrane Permeable-Phenotype (%): 8.18% and 2.55%
  Population Mitochondria Different-Phenotype (%): 6.36% and 9.55%
  Population Mitotic Cells (%): 95.56% and 77.08%
  Population Normal (%): 100%
  Population Pyknosed Nuclei (%): 25.14% and 22.33%
  Population Tubulin-Different-Phenotype (%): 20% and 17.2%
  Total Cell Count: 179 and 215
[3]
  Population Apoptotic (%): 15% and 14.81%
  Population Fragmented Nuclei (%): 10.53% and 4.39%
  Population Healthy Nuclei (%): 71.93% and 82.44%
  Population Hoechst High Intensity Objects (%): 0%
  Population Membrane Permeable-Phenotype (%): 1.83% and 3.55%
  Population Mitochondria Different-Phenotype (%): 4.27% and 7.1%
  Population Mitotic Cells (%): 85% and 85.19%
  Population Normal (%): 100%
  Population Pyknosed Nuclei (%): 17.54% and 13.17%
  Population Tubulin-Different-Phenotype (%): 12.2% and 18.34%
  Total Cell Count: 228 and 205
[4]
  Population Fragmented Nuclei (%): 10.93% and 4.82%
  Population Healthy Nuclei (%): 66.12% and 76.75%
  Population Hoechst High Intensity Objects (%): 0%
  Population Membrane Permeable-Phenotype (%): 5.79% and 3.43%
  Population Mitochondria Different-Phenotype (%): 7.44% and 5.14%
  Population Mitotic Cells (%): 95.24% and 83.33%
  Population Normal (%): 100%
  Population Pyknosed Nuclei (%): 22.95% and 18.42%
  Population Tubulin-Different-Phenotype (%): 14.88% and 16%
  Total Cell Count: 183 and 228
[5]
  Population Apoptotic (%): 27.27% and 44.44%
  Population Fragmented Nuclei (%): 8% and 5.96%
  Population Healthy Nuclei (%): 87.11% and 89.91%
  Population Hoechst High Intensity Objects (%): 0%
  Population Membrane Permeable-Phenotype (%): 1.02% and 3.57%
  Population Mitotic Cells (%): 72.73% and 55.56%
  Population Normal (%): 100%
  Population Pyknosed Nuclei (%): 4.89% and 4.13%
  Population Tubulin-Different-Phenotype (%): 9.18% and 15.31%
  Total Cell Count: 225 and 218
[6]
  Population Apoptotic (%): 40% and 30%
  Population Fragmented Nuclei (%): 13.54% and 4.26%
  Population Healthy Nuclei (%): 78.65% and 87.23%
  Population Hoechst High Intensity Objects (%): 0%
  Population Membrane Permeable-Phenotype (%): 3.31% and 2.44%
  Population Mitochondria Different-Phenotype (%): 6.62% and 1.95%
  Population Mitotic Cells (%): 60% and 70%
  Population Normal (%): 100%
  Population Pyknosed Nuclei (%): 7.81% and 8.51%
  Population Tubulin-Different-Phenotype (%): 10.6% and 14.63%
  Total Cell Count: 192 and 235

## S=c1[nH]nc(-c2cccs2)n1-c1ccccc1
[1]
  Population Apoptotic (%): 10.45% and 27.27%
  Population Fragmented Nuclei (%): 8.13% and 2.86%
  Population Healthy Nuclei (%): 59.81% and 84.57%
  Population Hoechst High Intensity Objects (%): 0%
  Population Membrane Permeable-Phenotype (%): 2.4% and 4.05%
  Population Mitochondria Different-Phenotype (%): 10.4% and 6.76%
  Population Mitotic Cells (%): 89.55% and 72.73%
  Population Normal (%): 100%
  Population Pyknosed Nuclei (%): 32.06% and 12.57%
  Population Tubulin-Different-Phenotype (%): 13.6% and 28.38%
  Total Cell Count: 209 and 175
[2]
  Population Apoptotic (%): 17.07% and 26.67%
  Population Healthy Nuclei (%): 62.62% and 78.84%
  Population Hoechst High Intensity Objects (%): 0%
  Population Membrane Permeable-Phenotype (%): 5.97% and 4.03%
  Population Mitochondria Different-Phenotype (%): 8.21% and 11.41%
  Population Mitotic Cells (%): 82.93% and 73.33%
  Population Normal (%): 100%
  Population Pyknosed Nuclei (%): 19.16% and 15.87%
  Population Tubulin-Different-Phenotype (%): 14.18% and 20.13%
  Total Cell Count: 214 and 189
[3]
  Population Fragmented Nuclei (%): 7.76% and 4%
  Population Healthy Nuclei (%): 78.88% and 84%
  Population Hoechst High Intensity Objects (%): 0%
  Population Membrane Permeable-Phenotype (%): 3.28% and 2.04%
  Population Mitochondria Different-Phenotype (%): 4.92% and 4.76%
  Population Mitotic Cells (%): 93.55% and 76.19%
  Population Normal (%): 100%
  Population Pyknosed Nuclei (%): 13.36% and 12%
  Population Tubulin-Different-Phenotype (%): 8.2% and 19.05%
  Total Cell Count: 232 and 175
[4]
  Population Apoptotic (%): 16.22% and 35.71%
  Population Fragmented Nuclei (%): 14.71% and 5.24%
  Population Healthy Nuclei (%): 69.75% and 80.1%
  Population Hoechst High Intensity Objects (%): 0%
  Population Membrane Permeable-Phenotype (%): 3.61% and 5.88%
  Population Mitochondria Different-Phenotype (%): 4.22% and 5.23%
  Population Mitotic Cells (%): 83.78% and 64.29%
  Population Normal (%): 100%
  Population Pyknosed Nuclei (%): 15.55% and 14.66%
  Population Tubulin-Different-Phenotype (%): 11.45% and 16.99%
  Total Cell Count: 238 and 191
[5]
  Population Apoptotic (%): 8.33% and 10.53%
  Population Fragmented Nuclei (%): 8.8% and 5.49%
  Population Healthy Nuclei (%): 86.4% and 84.07%
  Population Hoechst High Intensity Objects (%): 0%
  Population Membrane Permeable-Phenotype (%): 0.93% and 1.96%
  Population Mitochondria Different-Phenotype (%): 10.19% and 2.61%
  Population Mitotic Cells (%): 91.67% and 89.47%
  Population Normal (%): 100%
  Population Pyknosed Nuclei (%): 4.8% and 10.44%
  Total Cell Count: 250 and 182
[6]
  Population Apoptotic (%): 11.76% and 33.33%
  Population Fragmented Nuclei (%): 10.61% and 5.58%
  Population Healthy Nuclei (%): 82.45% and 88.32%
  Population Hoechst High Intensity Objects (%): 0%
  Population Membrane Permeable-Phenotype (%): 0% and 2.3%
  Population Mitochondria Different-Phenotype (%): 9.9% and 4.02%
  Population Mitotic Cells (%): 88.24% and 66.67%
  Population Normal (%): 100%
  Population Pyknosed Nuclei (%): 6.94% and 6.09%
  Total Cell Count: 245 and 197

## Cn1cnc(-c2cnc(O[C@H]3CCN(C(=O)Cc4ccc(OC(F)(F)F)cc4)C[C@H]3F)c(C(N)=O)c2)c1
[1]
  Population Apoptotic (%): 14%
  Population Healthy Nuclei (%): 57.67% and 77.82%
  Population Hoechst High Intensity Objects (%): 0%
  Population Mitotic Cells (%): 86% and 87.5%
  Population Normal (%): 100%
  Population Pyknosed Nuclei (%): 26.46% and 13.39%
[2]
  Population Apoptotic (%): 14.93% and 26.53%
  Population Healthy Nuclei (%): 58.85% and 71.95%
  Population Hoechst High Intensity Objects (%): 0%
  Population Mitotic Cells (%): 85.07% and 73.47%
  Population Normal (%): 100%
  Population Pyknosed Nuclei (%): 29.65% and 22.17%
[3]
  Population Apoptotic (%): 8.89% and 19.35%
  Population Healthy Nuclei (%): 68.08% and 79.62%
  Population Hoechst High Intensity Objects (%): 0%
  Population Mitotic Cells (%): 91.11% and 80.65%
  Population Normal (%): 100%
  Population Pyknosed Nuclei (%): 21.13% and 11.7%
[4]
  Population Healthy Nuclei (%): 69.48% and 75.54%
  Population Hoechst High Intensity Objects (%): 0%
  Population Mitotic Cells (%): 93.62% and 75.76%
  Population Normal (%): 100%
  Population Pyknosed Nuclei (%): 18.88% and 11.87%
[5]
  Population Apoptotic (%): 25%
  Population Healthy Nuclei (%): 78.48% and 79.12%
  Population Hoechst High Intensity Objects (%): 0%
  Population Mitotic Cells (%): 75% and 83.33%
  Population Normal (%): 100%
  Population Pyknosed Nuclei (%): 8.44% and 6.59%
[6]
  Population Apoptotic (%): 33.33% and 57.14%
  Population Healthy Nuclei (%): 77.93% and 84.75%
  Population Hoechst High Intensity Objects (%): 0%
  Population Mitotic Cells (%): 66.67% and 42.86%
  Population Normal (%): 100%
  Population Pyknosed Nuclei (%): 3.1% and 4.96%

## Cl.Cl.N#Cc1ccc(O[C@@H]2c3ccccc3C[C@H]2N2CCC[C@@H](N)C2)c(Cl)c1
[1]
  Population Apoptotic (%): 13.21% and 14.29%
  Population Fragmented Nuclei (%): 8.33% and 10.47%
  Population Healthy Nuclei (%): 57.69% and 74.87%
  Population Hoechst High Intensity Objects (%): 0%
  Population Membrane Permeable-Phenotype (%): 6.67% and 4.9%
  Population Mitochondria Different-Phenotype (%): 20% and 19.58%
  Population Mitotic Cells (%): 86.79% and 85.71%
  Population Normal (%): 100%
  Population Pyknosed Nuclei (%): 33.97% and 14.66%
  Population Tubulin-Different-Phenotype (%): 35.56% and 58.04%
  Total Cell Count: 156 and 191
[2]
  Population Apoptotic (%): 14.81% and 27.63%
  Population Fragmented Nuclei (%): 18.93% and 7.94%
  Population Healthy Nuclei (%): 49.11% and 64.62%
  Population Hoechst High Intensity Objects (%): 0%
  Population Membrane Permeable-Phenotype (%): 3.61% and 6.15%
  Population Mitochondria Different-Phenotype (%): 62.65% and 43.58%
  Population Mitotic Cells (%): 85.19% and 72.37%
  Population Normal (%): 100%
  Population Pyknosed Nuclei (%): 31.95% and 27.44%
  Population Tubulin-Different-Phenotype (%): 78.31% and 88.83%
  Total Cell Count: 169 and 277
[3]
  Population Fragmented Nuclei (%): 6.79% and 14.63%
  Population Healthy Nuclei (%): 62.35% and 76.59%
  Population Hoechst High Intensity Objects (%): 0%
  Population Membrane Permeable-Phenotype (%): 4.95% and 3.18%
  Population Mitochondria Different-Phenotype (%): 18.81% and 13.38%
  Population Mitotic Cells (%): 98% and 77.78%
  Population Normal (%): 100%
  Population Tubulin-Different-Phenotype (%): 36.63% and 57.32%
  Total Cell Count: 162 and 205
[4]
  Population Apoptotic (%): 29.27% and 37.5%
  Population Fragmented Nuclei (%): 11.58% and 4.05%
  Population Healthy Nuclei (%): 66.84% and 78.5%
  Population Hoechst High Intensity Objects (%): 0%
  Population Membrane Permeable-Phenotype (%): 2.36% and 3.17%
  Population Mitochondria Different-Phenotype (%): 70.08% and 55.16%
  Population Mitotic Cells (%): 70.73% and 62.5%
  Population Normal (%): 100%
  Population Pyknosed Nuclei (%): 21.58% and 17.45%
  Population Tubulin-Different-Phenotype (%): 85.83% and 88.1%
  Total Cell Count: 190 and 321
[5]
  Population Apoptotic (%): 20% and 38.89%
  Population Fragmented Nuclei (%): 13.79% and 11.43%
  Population Healthy Nuclei (%): 78.82% and 80%
  Population Hoechst High Intensity Objects (%): 0%
  Population Membrane Permeable-Phenotype (%): 1.88% and 1.79%
  Population Mitochondria Different-Phenotype (%): 16.88% and 10.12%
  Population Mitotic Cells (%): 80% and 61.11%
  Population Normal (%): 100%
  Population Pyknosed Nuclei (%): 7.39% and 8.57%
  Population Tubulin-Different-Phenotype (%): 32.5% and 59.52%
  Total Cell Count: 203 and 210
[6]
  Population Apoptotic (%): 37.5% and 50%
  Population Healthy Nuclei (%): 75.86% and 86.13%
  Population Hoechst High Intensity Objects (%): 0%
  Population Membrane Permeable-Phenotype (%): 0.57% and 3.37%
  Population Mitochondria Different-Phenotype (%): 42.61% and 26.22%
  Population Mitotic Cells (%): 62.5% and 50%
  Population Normal (%): 100%
  Population Pyknosed Nuclei (%): 3.45% and 7.1%
  Population Tubulin-Different-Phenotype (%): 79.55% and 86.89%
  Total Cell Count: 232 and 310

Reference: ChEMBL document CHEMBL5724801, “EUbOPEN Chemogenomics Library - Multiplex” (2024)
